# Screens deposited in PubChem BioAssay by several laboratories.
# Sampled rows, rich in hits. Any-hit rate of the full collection: about 9.6%.
# MT stabilize HCS – microtubule stabilizers in HeLa cells | HeLa tubulin immunostaining HCS, 24 h; share of cells brighter than vehicle mean+2SD | % tubulin-high responders, % at 10 µM | 0.83% of 200,000 active;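 active means plate Z-score above 3 for both tubulin-high and condensed-nucleus cell shares, with cell loss under 80%, at 10 µM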;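 further: anti alpha tubulin signal scored within the nucleus-defined area of each cell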
# b-catenin transl – modulators of beta-catenin nuclear translocation | nuclear translocation activity, % at 5 µM | HeLa beta-catenin nuclear translocation, immunofluorescence imaging | 0.3% of 190,000 active;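 active means nuclear translocation activity above 50% at 5 µM, with a well cell count of 50 or more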;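 further: per-cell ratio of nuclear to cytoplasmic median beta-catenin stain intensity; plate controls were DMSO negative control for no effect and GSK-3 inhibitor IX positive control for full effect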
#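 Test system: human HeLa cells, endogenous beta-catenin. Times: 24 h compound exposure, 37°C. Measured by: beta-catenin immunofluorescence imaging with DAPI.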
# Ba/F3 V617F tox – loss of viability in JAK2V617F-driven Ba/F3 cells. Ba/F3 EpoR-JAK2V617F viability, ATP luminescence. inhibition, % at 5.6 µM. 1.1% of 220,000 active. AID 1446;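 active means inhibition above the campaign mean plus 3 SD over all tested compounds, cut at about 24% in these data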;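 further: cytokine-independent growth of Ba/F3 cells driven by EpoR plus mutant JAK2; 0% = DMSO-treated cells and 100% = JAK inhibitor I control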
# Lmaj promast – Leishmania major promastigote growth inhibition; 9% of 200,000 active; Leishmania major promastigotes, resazurin fluorescence viability; inhibition, % at 10 µM; in the data active means inhibition above about 50%;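 further: promastigotes grown with compound for 44 hours at 28 °C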
# BaF3 tox – reduces parental Ba/F3 cell viability, JAK2V617F counter-screen | CellTiter-Glo ATP luminescence | inhibition, % at 5.6 µM | 1.1% of 220,000 active | AID 1486;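 active means inhibition above a per-campaign cutoff, the mean inhibition of all tested compounds plus 3 SD, cut at about 27% in these data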;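 further: 0% = DMSO wells and 100% = JAK Inhibitor I control wells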
# APP transl inh – APP translation inhibition. SH-SY5Y APP 5'UTR-luciferase reporter, luminescence. inhibition, % at 2 µM. AID 1285. 0.82% of 190,000 active;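 active means inhibition above a set limit, derived from the sample mean plus 3 SD, cut at about 45% in these data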
# The depositor's hits bear a star; . = no result shown.
SMILES,MT stabilize HCS,b-catenin transl,Ba/F3 V617F tox,Lmaj promast,BaF3 tox,APP transl inh
O=C(O)CNc1nc(-c2ccccc2)nc2ccccc12,3,-4,0,-1,-1,-1
S=C(NCCc1ccccc1)NC1CCC(NC(=S)NCCc2ccccc2)CC1 (centres undefined),3,0,-2,-5,3,-3
CCOC(=O)C(=O)NNc1ccc(F)cc1,.,12,-7,.,1,.
Cc1ccc(S(=O)(=O)N2CCC(NC(=O)OC(C)C)CC2)cc1,5,-1,0,-3,-3,-32
CCN(Cc1ccccc1)c1ccc(/C=N/N=C(N)N)cc1,8,41,3,100*,7,23
COc1ccc(Br)cc1S(=O)(=O)NCCN1CCOCC1,5,0,2,2,3,0
Cc1nc(N)ncc1C(=O)Nc1ccccc1,1,2,3,-4,4,-15
COc1ccc(/C=N/NC(=O)Cc2csc(Nc3cccc(C(F)(F)F)c3)n2)cc1C,1,-1,8,19,8,6
COc1ccc(C(=O)NCS(=O)(=O)c2ccc(C)cc2)cc1,3,2,-3,-7,-1,-8
CCn1c2ccccc2c2cc(NC(=O)Cc3ccc(S(=O)(=O)N4CCOCC4)s3)ccc21,4,0,-1,81*,5,-19
CCOc1cc(/C=N/NC(=O)c2ccc(CN3CCOCC3)cc2)ccc1OCc1ccccc1,2,.,0,98*,4,6
COc1ccc(-c2cc(=O)[nH][nH]2)cc1OC,1,1,-3,84*,-1,3
COC(=O)C(Cc1csc2ccc(Cl)cc12)NC(=O)c1ccc(Cl)cc1 (centres undefined),.,1,3,.,0,.
N#C/C(=C\c1cccc([N+](=O)[O-])c1)c1nnc2n1CCCCC2,3,0,-1,61*,0,22
NC(=O)NCCCC(=O)OCC(=O)c1ccc2ccccc2c1,2,-1,-2,-5,5,-8
COc1cccc(CC(=O)Nc2ccc(S(=O)(=O)Nc3nc(C)cc(C)n3)cc2)c1,3,0,-4,-1,0,-19
Cc1ccccc1C(=O)OCCN(C)Cc1ccccc1,2,-1,5,3,7,6
COCCCNCCCCOc1ccc(OCc2ccccc2)cc1,5,2,-4,99*,4,-35
CC(C)[C@H](NC(=O)[C@H](CCCN=C(N)N)NC(=O)NC(Cc1ccccc1)C(=O)O)C(=O)NC(C=O)CCCN=C(N)N (some centres undefined),2,-8,2,82*,9,-74
Cc1ccc(C)c2[nH]c(=O)c(CN(Cc3cccs3)C(=S)NCc3ccco3)cc12,4,-1,1,70*,8,-3
CCOC(=O)c1cnc2ccc(OC)cc2c1Nc1ccc2c(c1)OCCO2,1,0,3,27,5,10
Cc1ccc(C(=O)N(CCCN(C)C)c2nc3ccc(Cl)cc3s2)cc1C,2,2,-3,82*,2,-2
COC(=O)c1ccc(S(=O)(=O)N2CCCCCC2)cc1,6,-5,-2,-7,3,-10
O=C1c2ccccc2NC(c2ccc(-c3cccc([N+](=O)[O-])c3)o2)N1O (centres undefined),5,.,-4,82*,3,21
Cc1c(C(=O)OCC2CCCO2)[nH]c2c1C(=O)CC(c1ccco1)C2 (centres undefined),40*,89*,11,2,4,33
SMILES,MT stabilize HCS,b-catenin transl,Ba/F3 V617F tox,Lmaj promast,BaF3 tox,APP transl inh
Fc1ccc(/C=C2\CCCC3=C2Nc2ncnn2C3c2ccc(F)cc2)cc1 (centres undefined),3,-1,-1,73*,6,56*
COC(=O)c1cccn(CC(=O)c2ccc(Cl)cc2)c1=O,2,0,0,-6,1,-13
O=C(NCc1ccc(F)cc1)C(Cc1ccccc1)NS(=O)(=O)c1cccs1 (centres undefined),2,.,2,100*,9,-2
O=C(c1ccc(F)cc1)N1CCN(c2ccc([N+](=O)[O-])c(N3CCOCC3)c2)CC1,2,.,-2,57*,8,-4
CCCCCCn1c(NCC)nc2c1c(=O)n(C)c(=O)n2C,6,-1,54*,7,59*,2
N#CC(C#N)=C1C=CC=CN1/C(=C\c1ccco1)C(=O)c1ccccc1,1,-1,92*,46,71*,96*
COc1ccc(Cn2c(=O)[nH]c3cc(C(=O)N4CCN(c5ccccn5)CC4)ccc3c2=O)cc1,2,1,5,-3,9,-19
N=c1c2c(ncn1Cc1ccco1)Oc1c(ccc3ccccc13)C2c1ccccc1 (centres undefined),12*,7,-1,57*,6,17
